Laboratory results reported in paper PMC10038104 (ACS infectious diseases, 2022).
Converted amounts (≈) assume the structure as drawn. Positions of bridges follow the written chain, without caps; N, C: chain ends. Residues, ends and D or L forms follow the SMILES beside them.

How the values were obtained:
[1] = system: Enterobacter cloacae ATCC 13047; type: cell-based
[2] = system: E. nimipressuralis DSM 18955; type: cell-based
E. asburiae DSM 17506 = type: cell-based
E. mori DSM 26271 = type: cell-based
E. coli MG1655 = test: spot-on-lawn assay in M63 agar; type: cell-based; conditions: purified peptide dissolved in water
How it was run: (§1)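 Purified peptide in water, concentration set by A280. Each strain was grown overnight in LB, then subcultured in LB to mid-exponential phase (OD600 ~0.4-0.6). It was seeded at ~10^7 CFU/mL into molten M63 soft agar, overlaid on M63 agar and dried. Peptide was spotted at various concentrations and dried. After overnight incubation, zones of inhibition were scored; the last visible spot was taken as MIC.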

B. subtilis 168 = test: spot-on-lawn assay in M63 agar; type: cell-based; conditions: purified peptide dissolved in water
How it was run: as §1

[3] = system: Salmonella enterica serovar Newport; test: spot-on-lawn assay in M63 agar; type: cell-based; conditions: purified peptide dissolved in water
How it was run: as §1

[4] = system: Klebsiella aerogenes ATCC 13048; test: spot-on-lawn assay in M63 agar; type: cell-based; conditions: purified peptide dissolved in water
How it was run: as §1

[5] = system: Enterobacter hormaechei ATCC 700323; test: spot-on-lawn assay in M63 agar; type: cell-based; conditions: purified peptide dissolved in water
How it was run: as §1

[6] = system: Enterobacter kobei BAA-260; test: spot-on-lawn assay in M63 agar; type: cell-based; conditions: purified peptide dissolved in water
How it was run: as §1

[7] = system: clinical isolates of Enterobacter; test: spot-on-lawn assay, the other 6 clinical isolates; type: cell-based; conditions: the other 6 of 12 clinical isolates (Table S4B)
How it was run: as §1

E. coli XL-1 Blue = test: intracellular expression from plasmid with cloD gene removed; type: cell-based; conditions: LB agar with IPTG; plasmid without cloD so that the peptide cannot be exported
trypsin = trypsin (Sus scrofa, UniProt P00761); test: trypsin digestion; type: in vitro ADME; conditions: 50 mM ammonium bicarbonate, 1:100 trypsin:peptide weight ratio, 30 minutes to 1 hour, LC-MS
Sequence of trypsin (P00761 9-231): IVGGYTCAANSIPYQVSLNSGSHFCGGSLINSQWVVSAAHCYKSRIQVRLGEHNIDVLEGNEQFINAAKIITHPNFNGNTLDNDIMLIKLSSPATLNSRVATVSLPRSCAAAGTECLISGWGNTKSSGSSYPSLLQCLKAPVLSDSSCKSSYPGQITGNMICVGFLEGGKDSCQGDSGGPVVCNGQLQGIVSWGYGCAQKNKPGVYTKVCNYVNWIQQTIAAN

α-chymotrypsin = α-chymotrypsin (Bos taurus, UniProt P00766); test: α-chymotrypsin digestion; type: in vitro ADME; conditions: 100 mM Tris, 10 mM CaCl2, pH 8.0, 0.04 mg/mL α-chymotrypsin, 1 hour, 25 °C, LC-MS
elastase = elastase digestion; type: in vitro ADME; conditions: 50 mM Tris pH 9.0, 0.04 mg/mL elastase, 1 hour, 25 °C, LC-MS
thermolysin = thermolysin (Bacillus thermoproteolyticus, UniProt P00800); test: thermolysin digestion; type: in vitro ADME; conditions: 50 mM Tris, 0.5 mM CaCl2, pH 8.0, 0.04 mg/mL thermolysin, 1 hour, 30 °C, LC-MS
Sequence of thermolysin (P00800 233-548): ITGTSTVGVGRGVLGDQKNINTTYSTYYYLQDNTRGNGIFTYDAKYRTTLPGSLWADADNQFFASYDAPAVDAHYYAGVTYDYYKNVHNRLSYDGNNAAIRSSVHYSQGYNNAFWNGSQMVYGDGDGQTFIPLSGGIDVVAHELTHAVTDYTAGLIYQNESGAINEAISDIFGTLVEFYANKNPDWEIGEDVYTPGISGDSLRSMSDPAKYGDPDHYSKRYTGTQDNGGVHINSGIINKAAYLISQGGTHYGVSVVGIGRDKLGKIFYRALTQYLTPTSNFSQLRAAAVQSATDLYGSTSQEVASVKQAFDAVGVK

E. amnigenus = conditions: 16 h
[8] = 37 °C, pure water, 72 hours, 18 μM, relative peak area by LC-MS
[9] = system: carboxypeptidase B and carboxypeptidase Y; test: carboxypeptidase treatment; conditions: 20 °C, 16 hours, 50 mM sodium acetate pH 6.0, LC-MS

## CC[C@H](C)[C@@H]1NC(=O)[C@H](CCCNC(=N)N)NC(=O)[C@H](CC(=O)O)NC(=O)[C@H](C(C)C)NC(=O)[C@H](CO)NC(=O)[C@H](Cc2c[nH]cn2)NC(=O)CNC(=O)CC[C@@H](C(=O)N[C@@H](Cc2ccc(O)cc2)C(=O)N[C@@H](Cc2ccccc2)C(=O)NCC(=O)N2CCC[C@H]2C(=O)N2CCC[C@H]2C(=O)NCC(=O)N[C@@H](CC(C)C)C(=O)N2CCC[C@H]2C(=O)NCC(=O)N2CCC[C@H]2C(=O)N[C@H](C(=O)N[C@@H](CC(C)C)C(=O)N[C@@H](Cc2ccccc2)C(=O)N[C@@H](Cc2ccc(O)cc2)C(=O)N[C@@H](CO)C(=O)O)C(C)C)NC(=O)[C@@H]2CCCN2C1=O [cloacaenodin] (GHSVDRIPEYFGPPGLPGPVLFYS-OH; lactam N-9; C-terminus assumed)
[1]
  MIC in M63 media (agar): 7.5 µM (≈ 19.4 µg/mL)
[2]
  MIC in M63 media (agar): 1.9 µM (≈ 4.91 µg/mL)
E. asburiae DSM 17506
  MIC in M63 media (agar): 3.8 µM (≈ 9.82 µg/mL)
E. mori DSM 26271
  MIC in M63 media (agar): 1.9 µM (≈ 4.91 µg/mL)
E. coli MG1655
  antimicrobial activity (zones of inhibition): no observed activity
B. subtilis 168
  antimicrobial activity (zones of inhibition): no observed activity
[3]
  antimicrobial activity (zones of inhibition): no observed activity
[4]
  antimicrobial activity (zones of inhibition): no observed activity
[5]
  antimicrobial activity (zones of inhibition): no observed activity
[6]
  antimicrobial activity (zones of inhibition): no observed activity
[7]
  antimicrobial activity: weak or no activity
E. coli XL-1 Blue
  E. coli growth upon IPTG-induced intracellular expression without cloD: colonies did not appear
trypsin
  susceptibility to proteolysis by trypsin: remained resistant to proteolysis
α-chymotrypsin
  susceptibility to proteolysis by chymotrypsin: remained resistant to proteolysis
elastase
  susceptibility to proteolysis by elastase: remained resistant to proteolysis
thermolysin
  susceptibility to proteolysis by thermolysin: remained resistant to proteolysis
E. cloacae; 16 h
  MIC in M63 media (liquid): 940 nM (≈ 2.43 µg/mL)
E. cloacae; E. cloacae cells treated with sub-MIC values, broth microdilution cultures
  cell morphology under the microscope: exhibited a degree of filamentation
E. amnigenus
  MIC in M63 media (liquid): 230 nM (≈ 0.594 µg/mL)
[8]
  fraction remaining threaded: ~ 83%
[9]
  susceptibility to C-terminal proteolysis by carboxypeptidase: resistant to C-terminal proteolysis
